In ChEMBL document CHEMBL1156283, “Discovery and optimization of 2-(4-substituted-pyrrolo[2,3-b]pyridin-3-yl)methylene-4-hydroxybenzofuran-3(2H)-ones as potent and selective ATP-competitive inhibitors of the mammalian target of rapamycin (mTOR)” (Bioorg Med Chem Lett, 2010):

Assays:
LNCaP = assay: Cytotoxicity against human LNCAP cells; format: functional, cell-based
[1] = biological target: Phosphatidylinositol 4,5-bisphosphate 3-kinase catalytic subunit alpha isoform (Homo sapiens, UniProt P42336); assay: Inhibition of PI3Kalpha
Homo sapiens = species on record: Homo sapiens; assay: Selectivity ratio of IC50 for PI3Kalpha to IC50 for mTOR
Procedure, shortened: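 Selectivity is calculated as the IC50 against PI3K divided by the IC50 against mTOR.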

[2] = biological target: Mitogen-activated protein kinase 1 (Homo sapiens, UniProt P28482)
[3] = biological target: Glycogen synthase kinase-3 alpha (Homo sapiens, UniProt P49840); assay: Inhibition of GSK3alpha
Aurora kinase B = Aurora kinase B (Homo sapiens, UniProt Q96GD4); assay: Inhibition of Aurora B
[4] = biological target: Cyclin-dependent kinase 1 (Homo sapiens, UniProt P06493); assay: Inhibition of CDK1
[5] = biological target: Tyrosine-protein kinase HCK (Homo sapiens, UniProt P08631); assay: Inhibition of HCK
[6] = biological target: Fibroblast growth factor receptor 1 (Homo sapiens, UniProt P11362)
[7] = biological target: MAP kinase-activated protein kinase 2 (Homo sapiens, UniProt P49137)
[8] = biological target: Cyclin-dependent kinase 2 (Homo sapiens, UniProt P24941); assay: Inhibition of CDK2
[9] = biological target: Ribosomal protein S6 kinase alpha-1 (Homo sapiens, UniProt Q15418); assay: Inhibition of RSK1
[10] = biological target: Tyrosine-protein kinase Lyn (Homo sapiens, UniProt P07948); assay: Inhibition of LYN A
[11] = biological target: Glycogen synthase kinase-3 beta (Homo sapiens, UniProt P49841); assay: Inhibition of GSK3-beta
[12] = biological target: Tyrosine-protein kinase ABL1 (Homo sapiens, UniProt P00519); assay: Inhibition of ABL1
[13] = biological target: Serine/threonine-protein kinase mTOR (Homo sapiens, UniProt P42345); assay: Inhibition of mTOR
[14] = Half life in mouse microsomes in phase 1/2 using NADPH and UDPGA as a cofacto; format: ADME, Microsome
[15] = Half life in mouse microsomes in phase 1 using NADPH as a cofactor; format: ADME, Microsome

Phosphatidylinositol 4,5-bisphosphate 3-kinase catalytic subunit alpha isoform, sequence (P42336 whole entry, canonical isoform): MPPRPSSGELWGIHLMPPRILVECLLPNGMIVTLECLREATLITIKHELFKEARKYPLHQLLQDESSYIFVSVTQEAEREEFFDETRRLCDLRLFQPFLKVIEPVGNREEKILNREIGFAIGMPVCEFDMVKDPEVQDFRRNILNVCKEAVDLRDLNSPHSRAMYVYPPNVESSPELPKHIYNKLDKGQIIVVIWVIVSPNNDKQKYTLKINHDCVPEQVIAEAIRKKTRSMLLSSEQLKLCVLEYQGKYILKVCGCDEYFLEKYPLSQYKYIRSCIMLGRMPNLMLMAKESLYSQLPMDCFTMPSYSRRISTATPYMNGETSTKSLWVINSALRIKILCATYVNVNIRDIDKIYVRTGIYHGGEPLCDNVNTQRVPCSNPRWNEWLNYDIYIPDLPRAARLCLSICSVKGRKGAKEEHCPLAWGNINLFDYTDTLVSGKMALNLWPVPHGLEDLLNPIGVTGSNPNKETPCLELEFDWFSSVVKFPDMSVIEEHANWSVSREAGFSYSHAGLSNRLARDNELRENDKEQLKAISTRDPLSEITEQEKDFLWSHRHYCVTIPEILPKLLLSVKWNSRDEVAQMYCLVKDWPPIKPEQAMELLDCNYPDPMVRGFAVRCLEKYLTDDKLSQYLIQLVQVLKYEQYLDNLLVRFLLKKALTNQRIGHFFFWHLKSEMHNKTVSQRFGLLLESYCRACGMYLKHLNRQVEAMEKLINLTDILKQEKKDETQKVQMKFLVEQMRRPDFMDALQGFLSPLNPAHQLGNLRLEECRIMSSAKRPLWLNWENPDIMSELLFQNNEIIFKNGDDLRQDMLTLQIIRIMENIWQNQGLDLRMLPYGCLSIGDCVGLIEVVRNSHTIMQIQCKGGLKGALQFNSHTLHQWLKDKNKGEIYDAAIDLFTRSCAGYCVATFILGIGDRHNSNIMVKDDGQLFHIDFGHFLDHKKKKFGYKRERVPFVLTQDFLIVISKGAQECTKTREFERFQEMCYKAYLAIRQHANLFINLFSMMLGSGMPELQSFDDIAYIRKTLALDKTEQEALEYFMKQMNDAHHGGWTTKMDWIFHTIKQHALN
Aurora kinase B, sequence (Q96GD4 whole entry): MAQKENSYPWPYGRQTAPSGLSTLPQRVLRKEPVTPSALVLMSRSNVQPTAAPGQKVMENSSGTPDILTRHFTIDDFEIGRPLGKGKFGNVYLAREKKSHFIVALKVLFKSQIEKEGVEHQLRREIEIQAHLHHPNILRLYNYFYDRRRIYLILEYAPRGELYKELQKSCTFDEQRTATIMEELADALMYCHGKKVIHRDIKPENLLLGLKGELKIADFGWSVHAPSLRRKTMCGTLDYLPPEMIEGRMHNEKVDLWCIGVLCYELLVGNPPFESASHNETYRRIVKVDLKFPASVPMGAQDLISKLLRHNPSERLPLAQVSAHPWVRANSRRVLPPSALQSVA
Glycogen synthase kinase-3 alpha, sequence (P49840 whole entry): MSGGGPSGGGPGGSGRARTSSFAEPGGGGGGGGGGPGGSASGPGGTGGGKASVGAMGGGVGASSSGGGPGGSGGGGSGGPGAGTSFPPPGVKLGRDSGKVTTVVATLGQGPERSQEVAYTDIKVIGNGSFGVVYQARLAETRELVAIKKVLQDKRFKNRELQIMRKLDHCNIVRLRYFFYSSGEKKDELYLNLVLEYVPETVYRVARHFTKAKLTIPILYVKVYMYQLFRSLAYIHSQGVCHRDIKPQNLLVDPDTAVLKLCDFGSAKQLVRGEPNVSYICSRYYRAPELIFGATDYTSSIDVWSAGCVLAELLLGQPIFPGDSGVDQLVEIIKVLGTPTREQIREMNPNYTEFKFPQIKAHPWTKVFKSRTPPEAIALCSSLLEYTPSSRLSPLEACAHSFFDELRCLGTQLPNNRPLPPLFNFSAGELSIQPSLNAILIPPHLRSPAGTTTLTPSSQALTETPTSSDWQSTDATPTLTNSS
Ribosomal protein S6 kinase alpha-1, sequence (Q15418 whole entry): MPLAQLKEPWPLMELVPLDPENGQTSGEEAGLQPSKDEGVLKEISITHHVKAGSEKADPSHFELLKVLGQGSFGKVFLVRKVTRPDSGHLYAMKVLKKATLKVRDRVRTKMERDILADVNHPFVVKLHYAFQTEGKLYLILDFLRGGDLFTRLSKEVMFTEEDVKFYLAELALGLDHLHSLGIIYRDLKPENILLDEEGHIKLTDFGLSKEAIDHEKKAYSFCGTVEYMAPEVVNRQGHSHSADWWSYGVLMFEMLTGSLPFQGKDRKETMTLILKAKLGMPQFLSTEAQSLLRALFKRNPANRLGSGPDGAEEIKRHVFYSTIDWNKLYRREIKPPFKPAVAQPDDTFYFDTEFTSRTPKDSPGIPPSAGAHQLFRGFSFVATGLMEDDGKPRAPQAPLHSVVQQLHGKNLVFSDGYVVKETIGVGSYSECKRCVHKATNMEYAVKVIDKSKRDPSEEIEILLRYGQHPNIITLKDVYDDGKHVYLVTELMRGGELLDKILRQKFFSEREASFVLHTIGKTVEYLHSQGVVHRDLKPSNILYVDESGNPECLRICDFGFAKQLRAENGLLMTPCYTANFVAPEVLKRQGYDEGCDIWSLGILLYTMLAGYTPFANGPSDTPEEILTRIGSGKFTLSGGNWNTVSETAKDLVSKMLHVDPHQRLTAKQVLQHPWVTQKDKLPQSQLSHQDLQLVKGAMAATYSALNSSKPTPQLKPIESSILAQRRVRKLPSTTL
Glycogen synthase kinase-3 beta, sequence (P49841 whole entry): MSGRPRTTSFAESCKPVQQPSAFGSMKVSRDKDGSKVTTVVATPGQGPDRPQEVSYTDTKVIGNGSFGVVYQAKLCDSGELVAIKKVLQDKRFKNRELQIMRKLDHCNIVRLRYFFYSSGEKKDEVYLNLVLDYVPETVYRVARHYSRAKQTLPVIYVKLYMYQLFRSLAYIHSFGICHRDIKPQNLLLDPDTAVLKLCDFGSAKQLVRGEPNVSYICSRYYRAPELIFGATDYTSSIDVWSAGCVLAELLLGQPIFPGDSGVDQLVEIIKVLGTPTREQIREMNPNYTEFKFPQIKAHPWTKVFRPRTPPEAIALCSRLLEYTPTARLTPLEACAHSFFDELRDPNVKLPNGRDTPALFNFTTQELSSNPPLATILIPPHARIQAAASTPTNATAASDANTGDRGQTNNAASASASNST
Tyrosine-protein kinase Lyn, sequence (P07948 whole entry): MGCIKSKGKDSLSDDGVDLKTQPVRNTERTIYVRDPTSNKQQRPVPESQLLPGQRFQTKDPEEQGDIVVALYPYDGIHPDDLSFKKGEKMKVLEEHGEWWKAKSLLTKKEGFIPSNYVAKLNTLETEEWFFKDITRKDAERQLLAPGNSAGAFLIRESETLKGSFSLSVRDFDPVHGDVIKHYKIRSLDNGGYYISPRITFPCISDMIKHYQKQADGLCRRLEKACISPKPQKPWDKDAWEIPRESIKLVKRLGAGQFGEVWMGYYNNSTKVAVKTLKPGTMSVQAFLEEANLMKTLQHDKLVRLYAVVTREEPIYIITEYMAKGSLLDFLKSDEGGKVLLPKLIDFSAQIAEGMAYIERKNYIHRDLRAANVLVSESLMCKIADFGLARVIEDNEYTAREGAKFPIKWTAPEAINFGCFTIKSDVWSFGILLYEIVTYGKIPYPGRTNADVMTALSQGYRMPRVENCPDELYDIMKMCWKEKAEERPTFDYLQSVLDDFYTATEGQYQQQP
Fibroblast growth factor receptor 1, sequence (P11362 whole entry): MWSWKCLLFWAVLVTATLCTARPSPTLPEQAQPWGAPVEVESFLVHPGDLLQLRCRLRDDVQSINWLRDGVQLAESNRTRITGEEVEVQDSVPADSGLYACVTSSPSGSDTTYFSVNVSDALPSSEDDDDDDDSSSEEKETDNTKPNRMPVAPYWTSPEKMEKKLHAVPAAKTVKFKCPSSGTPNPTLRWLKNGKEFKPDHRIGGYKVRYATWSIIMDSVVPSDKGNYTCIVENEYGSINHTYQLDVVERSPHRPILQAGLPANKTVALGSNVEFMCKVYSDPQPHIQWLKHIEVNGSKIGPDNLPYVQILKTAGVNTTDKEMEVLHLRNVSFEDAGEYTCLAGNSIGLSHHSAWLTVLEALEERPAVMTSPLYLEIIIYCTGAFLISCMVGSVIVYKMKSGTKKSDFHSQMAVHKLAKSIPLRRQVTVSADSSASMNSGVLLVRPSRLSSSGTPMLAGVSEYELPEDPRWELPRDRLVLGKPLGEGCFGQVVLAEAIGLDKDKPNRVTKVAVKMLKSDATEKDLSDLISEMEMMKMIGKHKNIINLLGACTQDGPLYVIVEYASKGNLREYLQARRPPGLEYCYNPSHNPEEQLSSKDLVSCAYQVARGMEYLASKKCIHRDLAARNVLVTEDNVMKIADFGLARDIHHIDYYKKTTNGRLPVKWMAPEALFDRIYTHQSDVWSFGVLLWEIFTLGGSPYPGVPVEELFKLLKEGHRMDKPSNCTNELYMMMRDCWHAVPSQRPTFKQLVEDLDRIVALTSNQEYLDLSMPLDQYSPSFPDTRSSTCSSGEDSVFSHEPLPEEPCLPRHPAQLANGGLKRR
Cyclin-dependent kinase 1, sequence (P06493 whole entry): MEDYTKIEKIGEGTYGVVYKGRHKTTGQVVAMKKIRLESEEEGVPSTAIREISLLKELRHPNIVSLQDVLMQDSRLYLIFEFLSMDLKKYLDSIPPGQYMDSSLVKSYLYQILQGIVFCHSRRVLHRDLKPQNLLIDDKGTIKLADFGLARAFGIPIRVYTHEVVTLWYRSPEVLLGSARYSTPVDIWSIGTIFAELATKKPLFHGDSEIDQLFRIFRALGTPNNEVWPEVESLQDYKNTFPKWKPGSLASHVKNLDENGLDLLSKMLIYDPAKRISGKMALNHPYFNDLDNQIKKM

| SMILES | IC50 (LNCaP) | Ratio IC50 (Homo sapiens) | IC50 [13] | half-life [14] | half-life [15] | also measured |
| --- | --- | --- | --- | --- | --- | --- |
| CCn1cc(/C=C2\Oc3cccc(O)c3C2=O)c2c(-c3ccc(C(=O)N4CCN(CCO)CC4)cc3)ccnc21 | 4 nM | 98 |  |  |  | IC50 [1]: 455 nM |
| Cn1cc(/C=C2\Oc3cccc(O)c3C2=O)c2c(-c3ccc(C(=O)NCCO)cc3)ccnc21 |  |  |  |  |  | IC50 [2]: 50 nM; IC50 [3]: 10600 nM; IC50 (Aurora kinase B): 22200 nM; IC50 [4]: 39200 nM; IC50 [5]: 27100 nM; IC50 [6]: 50 nM; IC50 [7]: 6.5 nM; IC50 [8]: 35500 nM; IC50 [9]: 45900 nM; IC50 [10]: 27700 nM; IC50 [11]: 5900 nM; IC50 [12]: 9700 nM |
| Cn1cc(/C=C2\Oc3cccc(O)c3C2=O)c2c(N3CC4CCC(C3)O4)ccnc21 | 2 nM | 274 | 0.38 nM |  |  |  |
| Cn1cc(/C=C2\Oc3cc(O)ccc3C2=O)c2c(-c3ccccc3)ccnc21 | 1800 nM | 11 |  |  |  |  |
| Cn1cc(/C=C2\Oc3cccc(O)c3C2=O)c2c(-c3ccc(C(=O)N4CC5CCC(C4)O5)cc3)ccnc21 | 8 nM | 103 | 0.56 nM | 2 min | 6 min |  |
| Cn1cc(/C=C2\Oc3cccc(O)c3C2=O)c2c(-c3ccc(C(=O)N4CCOCC4)cc3)ccnc21 | 1 nM | 97 |  | 10 min | > 30 min |  |
| Cn1cc(/C=C2\Oc3cccc(O)c3C2=O)c2c(-c3ccccc3)ccnc21 |  | 25.8 | 3.45 nM |  | 22 min |  |
| Cn1cc(/C=C2\Oc3cc(O)cc(O)c3C2=O)c2cccnc21 | 6500 nM | 1.7 | 42 nM |  |  | IC50 [1]: 77 nM |
| Cn1cc(/C=C2\Oc3cccc(O)c3C2=O)c2c(N3CCOCC3)ccnc21 | 5 nM | 24 |  |  |  |  |
| CN(C)C(=O)c1ccc(-c2ccnc3c2c(/C=C2\Oc4cccc(O)c4C2=O)cn3C)cc1 | 4 nM | 65 | 0.55 nM |  |  |  |
| Cn1cc(/C=C2\Oc3cccc(O)c3C2=O)c2c(N3CCC(C(=O)N4CCOCC4)CC3)ccnc21 | < 1 nM | 45 |  | > 30 min | > 30 min |  |
| Cn1cc(/C=C2\Oc3cccc(O)c3C2=O)c2c(-c3ccc(C(=O)N4CCN(CCO)CC4)cc3)ccnc21 | 1 nM | 256 | 0.39 nM | > 30 min | > 30 min |  |
| CN1CCN(C(=O)c2ccc(-c3ccnc4c3c(/C=C3\Oc5cccc(O)c5C3=O)cn4C)cc2)CC1 | 9 nM | 70 |  | 24 min | 28 min |  |
| Cn1cc(/C=C2\Oc3cccc(O)c3C2=O)c2c(N3CCC(N)CC3)ccnc21 | 240 nM | 6 |  |  |  |  |
| CN1CCN(c2ccnc3c2c(/C=C2\Oc4cc(O)cc(O)c4C2=O)cn3C)CC1 | 110 nM | 46 |  |  |  | IC50 [1]: 43 nM |
| Cn1cc(/C=C2\Oc3cccc(O)c3C2=O)c2c(N3CCC(C(N)=O)CC3)ccnc21 | 10 nM | 41 | 0.72 nM |  |  |  |
| CN1CCN(C(=O)C2CCN(c3ccnc4c3c(/C=C3\Oc5cccc(O)c5C3=O)cn4C)CC2)CC1 | < 1 nM | 12 |  | > 30 min | > 30 min |  |
| Cn1cc(/C=C2\Oc3cc(O)cc(O)c3C2=O)c2c(-c3ccccc3)ccnc21 | 77 nM | 137 | 0.46 nM | 2 min | 20 min |  |
| CN(C)C(=O)C1CCN(c2ccnc3c2c(/C=C2\Oc4cccc(O)c4C2=O)cn3C)CC1 | 1 nM | 46 | 0.67 nM | 20 min | > 30 min | IC50 [1]: 30 nM |
| Cn1cc(/C=C2\Oc3cccc(O)c3C2=O)c2c(N3CCC(C(=O)N4CC5CCC(C4)O5)CC3)ccnc21 | 1 nM | 26 |  | 16 min | > 30 min | IC50 [1]: 52 nM |
| CN(C)C(=O)c1cccc(-c2ccnc3c2c(/C=C2\Oc4cccc(O)c4C2=O)cn3C)c1 | 600 nM | 20.5 |  |  |  |  |
| CN(C)C(=O)c1ccccc1-c1ccnc2c1c(/C=C1\Oc3cccc(O)c3C1=O)cn2C | > 60000 nM | 32.8 |  |  |  |  |
| Cn1cc(/C=C2\Oc3cccc(O)c3C2=O)c2c(N3C4CCC3COC4)ccnc21 | 2 nM | 9 |  |  |  |  |
| Cn1cc(/C=C2\Oc3cccc(O)c3C2=O)c2c(N3CCC(CN)CC3)ccnc21 | 75 nM | 9 |  |  |  |  |
| CN1CCN(c2ccnc3c2c(/C=C2\Oc4cccc(O)c4C2=O)cn3C)CC1 | 3 nM | 63 | 2.75 nM |  |  |  |
| Cn1cc(/C=C2\Oc3cccc(O)c3C2=O)c2c(N3CCC(C(=O)N4CCN(CCO)CC4)CC3)ccnc21 | 1 nM | 13 | 1.85 nM | 14 min | > 30 min | IC50 [1]: 25 nM |
| Cn1cc(/C=C2\Oc3cc(O)cc(O)c3C2=O)c2c(-c3ccccc3)cccc21 | 1400 nM |  |  |  |  | IC50 [1]: 1480 nM |
